Reference: ChEMBL document CHEMBL1123201, “7-(Trifluoromethyl)-4-aminoquinoline hypotensives: novel peripheral sympatholytics” (J Med Chem, 1986)
Values joined by “and” are separate entries in the source; they are usually repeats but may differ in a detail not shown here. Equal values may be shown once.

Experiments:
[1] = system: Rattus norvegicus; test: Compound was tested for hypotensive activity by measuring the average change in mean arterial blood pressure in mmHg after 24 hr at 50 mg/Kg oral dosing of a conscious rat; assay type: functional, Artery
Method in brief: (§1)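 Restrained (towel-wrapped, to raise sympathetic tone) conscious female Sprague-Dawley rats with chronic indwelling aortic cannulas exteriorized at the nape; blood pressure recorded directly by transducer before and 4 and 24 h after oral dosing. Compound suspended in carboxymethylcellulose vehicle, 10 mL/kg; doses 50 to 0.05 mg/kg. Two rats averaged per time point; average change ≥5 mmHg taken as significant (p < 0.05).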

[2] = system: Rattus norvegicus; test: Compound was tested for hypotensive activity by measuring the average change in mean arterial blood pressure in mmHg after 4 hr at 50 mg/Kg oral dosing of a conscious rat; assay type: functional, Artery; method in brief: as §1
[3] = system: Rattus norvegicus; test: Compound was tested for hypotensive activity by measuring the average change in mean arterial blood pressure in mmHg after 24 hr at 150 mg/Kg oral dosing of a conscious rat; assay type: functional, Artery
[4] = system: Rattus norvegicus; test: Compound was tested for hypotensive activity by measuring the average change in mean arterial blood pressure in mmHg after 4 hr at 150 mg/Kg oral dosing of a conscious rat; assay type: functional, Artery
[5] = system: Rattus norvegicus; test: Compound was tested for hypotensive activity by measuring the average change in mean arterial blood pressure in mmHg after 4 hr at 0.5 mg/Kg oral dosing of a conscious rat; assay type: functional, Artery; method in brief: as §1
[6] = system: Rattus norvegicus; test: Hypotensive activity in conscious rat 24 hr after 5 mg/kg p.o. administration.; assay type: functional; settings: route oral; method in brief: as §1
[7] = system: Rattus norvegicus; test: Compound was tested for hypotensive activity by measuring the average change in mean arterial blood pressure in mmHg after 24 hr at 0.5 mg/Kg oral dosing of a conscious rat; assay type: functional, Artery; method in brief: as §1
[8] = system: Rattus norvegicus; test: Hypotensive activity in conscious rat 4 hr after 5 mg/kg p.o. administration.; assay type: functional; settings: route oral; method in brief: as §1
[9] = species on record: Mus musculus; test: Lowest dose of compound associated with unacceptable clinical signs.; assay type: functional
[10] = Acute toxicity was determined in mice; assay type: organism-based; settings: mouse, in vivo
[11] = species on record: Mus musculus; test: Lowest dose of compound associated with clinical signs; NA is Not Acceptable.; assay type: functional, organism-based
[12] = species on record: Mus musculus; test: Lowest dose of compound associated with clinical signs.; assay type: functional
[13] = system: Rattus norvegicus; test: Compound was tested for hypotensive activity by measuring the average change in mean arterial blood pressure in mmHg after 24 hr at 0.1 mg/Kg oral dosing of a conscious rat; assay type: functional, Artery; method in brief: as §1
[14] = system: Rattus norvegicus; test: Compound was tested for hypotensive activity by measuring the average change in mean arterial blood pressure in mmHg after 4 hr at 0.1 mg/Kg oral dosing of a conscious rat; assay type: functional, Artery; method in brief: as §1

SMILES	Activity [1] [mmHg]	Activity [2] [mmHg]	Activity [6] [mmHg]	Activity [8] [mmHg]	also measured
O=C(c1ccc(Nc2ccnc3cc(C(F)(F)F)ccc23)cc1)N1CCC(c2ccccc2)CC1	-17	-4			
COc1ccc(N2CCN(Cc3ccc(Nc4ccnc5cc(C(F)(F)F)ccc45)cc3)CC2)cc1	-1	1			Activity [3]: -16 mmHg; Activity [4]: -5 mmHg
COc1ccccc1N1CCN(C(=O)c2ccc(Nc3ccnc4cc(C(F)(F)F)ccc34)cc2)CC1	-27	-13			
Cc1cccc(C2(O)CCN(C(=O)c3ccc(Nc4ccnc5cc(C(F)(F)F)ccc45)cc3)CC2)c1			-4	-10	Activity [5]: -4 mmHg; Activity [7]: -1 mmHg
O=C(c1ccc(Nc2ccnc3cc(C(F)(F)F)ccc23)cc1)N1CCC(O)(c2ccc(Cl)cc2)CC1					Activity [5]: -19 mmHg; Dose [9]: <100 mg/kg; Activity [7]: -22 mmHg; LD50 [10]: 237 mg/kg; DOSE [11]: Not acceptable
Fc1ccc(N2CCN(Cc3ccc(Nc4ccnc5cc(C(F)(F)F)ccc45)cc3)CC2)cc1	-18	-4			Activity ([8]; 5 mg/kg): -7 mmHg and -9 mmHg
Cc1cccc(C2=CCN(C(=O)c3ccc(Nc4ccnc5cc(C(F)(F)F)ccc45)cc3)CC2)c1			-8	-8	
COc1ccccc1N1CCN(S(=O)(=O)c2ccc(Nc3ccnc4cc(C(F)(F)F)ccc34)cc2)CC1			-14	-1	
Cc1ccc(S(=O)(=O)N2CCN(C(=O)c3ccc(Nc4ccnc5cc(C(F)(F)F)ccc45)cc3)CC2)cc1			-25	-42	
CN(C)S(=O)(=O)N1CCN(C(=O)c2ccc(Nc3ccnc4cc(C(F)(F)F)ccc34)cc2)CC1			-6	-18	Activity [5]: -6 mmHg; Dose [9]: >3160 mg/kg; Activity [7]: -2 mmHg; Dose [12]: 100 mg/kg; LD50 [10]: > 3160 mg/kg
O=C(c1ccc(Nc2ccnc3cc(C(F)(F)F)ccc23)cc1)N1CCN(c2[nH]cnc3ncnc2-3)CC1	-3	-4			
COc1ccc(S(=O)(=O)N2CCN(C(=O)c3ccc(Nc4ccnc5cc(C(F)(F)F)ccc45)cc3)CC2)cc1			-3	-6	
O=C(c1ccc(Nc2ccnc3cc(C(F)(F)F)ccc23)cc1)N1CC=C(c2ccc(Cl)cc2)CC1			-16	-7	Dose [9]: 316 mg/kg; Activity [13]: -11 mmHg; Dose [12]: <100 mg/kg; Activity [14]: -3 mmHg; LD50 [10]: 1000 mg/kg
O=C(c1ccc(Nc2ccnc3cc(C(F)(F)F)ccc23)cc1)N1CCN(c2ccccc2)CC1	-13	4			
